MT1-MMP act inh – blockers of MT1-MMP proenzyme processing, primary screen, HT1080 RFP-PRO-GFP cells, GFP/RFP fluorescence | Matrix metalloproteinase-14 (Homo sapiens), P50281 | GFP/RFP ratio fluorescence, overnight; percent of plate control window, DMSO zero | GFP/RFP ratio change, % at 20 µM | 360,000 compounds, 0.061% hits | AID 651647, 2012;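 active means GFP/RFP ratio change of at least 30% with cell ATP level not reduced by more than half and red fluorescence within 50% of control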
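Compound: 20 µM single dose, 1% DMSO / System: HT1080 RFP-PRO-GFP cells / Controls: DMSO and RFP-L50D-GFP cell wells / Read-out basis: GFP/RFP fluorescence ratio / Schedule: overnight compound exposure at 37 °C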
H9c2 protect – cardioprotection against H2O2-induced cell death, primary screen, uHTS, H9c2 cells, ATPLite luminescence; H9c2 cardiomyocytes, H2O2 injury protection, 2 h; protection from H2O2 cell death, % at 20 µM; AID 588492, 2011; 360,000 compounds, 0.63% hits;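 active means compounds giving at least 50% protection of heart cells from peroxide-induced death in the single-dose screen, raw or plate-pattern-corrected value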;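 further: 0% = DMSO wells with peroxide and 100% = DMSO wells without peroxide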
DDE Tn7 FP inh – inhibitors of Tn7 peptide binding to fibrin DD(E), primary screen, biochemical, fluorescence polarization, human fibrin, Tn7 probe | 370,000 compounds, 0.13% hits | inhibition, % at 8.3 µM | Fibrinogen beta chain (Homo sapiens), P02675 | FP displacement of FITC-Tn7 peptide from fibrin DD(E); 0% = median of compound wells per plate;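 active means inhibition above the mean of compounds falling within the control limits plus 3 SD of them, cut at about 14% in these data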;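 further: 0% = plate median of compound wells and 100% = 10 µM Aha-Tn7 peptide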
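Also added: labelled Tn7 tracer, 0.1 µM; Assay system: human fibrin DD(E) protein; Amount: 2 µM fibrin DD(E); Schedule: 10 min compound pre-incubation, 3 h probe incubation at room temperature; Repeats: one replicate per compound; Read-out basis: percent inhibition; Measured by: fluorescence polarization of the labelled Tn7 tracer.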
DAGLB inh – DAGLB lipase inhibitors, primary screen, biochemical, fluorescence, HTS; Diacylglycerol lipase-beta (Homo sapiens), Q8NCG7; HEK293T DAGLB membrane lysate, EnzChek fluorogenic substrate; inhibition, % at 5.17 µM; 340,000 compounds, 0.059% hits; AID 504411, 2011; in the data active means inhibition above about 34%;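 further: 0% = enzyme with vehicle and 100% = wells lacking enzyme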
Target sequence (Q8NCG7 whole entry, looked up): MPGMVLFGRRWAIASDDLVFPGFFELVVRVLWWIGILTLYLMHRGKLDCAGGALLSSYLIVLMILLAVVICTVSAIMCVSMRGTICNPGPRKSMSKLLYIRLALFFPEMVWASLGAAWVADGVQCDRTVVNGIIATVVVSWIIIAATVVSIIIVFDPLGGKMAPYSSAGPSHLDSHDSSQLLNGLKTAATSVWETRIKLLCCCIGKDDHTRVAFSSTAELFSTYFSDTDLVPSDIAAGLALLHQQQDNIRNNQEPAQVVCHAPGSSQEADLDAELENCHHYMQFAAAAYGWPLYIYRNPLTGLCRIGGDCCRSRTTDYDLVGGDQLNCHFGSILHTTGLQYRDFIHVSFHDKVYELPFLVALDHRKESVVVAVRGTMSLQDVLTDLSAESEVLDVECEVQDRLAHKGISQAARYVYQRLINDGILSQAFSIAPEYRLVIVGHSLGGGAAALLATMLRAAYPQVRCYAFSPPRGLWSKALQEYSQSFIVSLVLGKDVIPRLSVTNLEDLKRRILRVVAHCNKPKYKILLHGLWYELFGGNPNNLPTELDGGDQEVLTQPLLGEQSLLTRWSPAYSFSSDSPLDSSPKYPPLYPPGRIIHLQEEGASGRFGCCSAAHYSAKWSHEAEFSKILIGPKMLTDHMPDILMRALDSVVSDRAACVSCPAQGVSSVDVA
Tn6 DDE FP – inhibitors of Tn6 peptide binding to fibrin DD(E), primary screen, biochemical, fluorescence polarization, human fibrin, Tn6 probe; Fibrin DD(E) TRITC-Tn6 fluorescence polarization displacement; 370,000 compounds, 0.21% hits; AID 720509, 2013; inhibition, % at 8.3 µM; Fibrinogen beta chain (Homo sapiens), P02675;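 active means inhibition above a per-campaign cutoff: mean of compounds within control limits plus 3 SD, cut at about 15% in these data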;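 further: 0% = median of all compound wells on the plate and 100% = blocking peptide control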
TAG inh – inhibitors of triacylglycerol accumulation, primary screen, cell-based, uHTS, fluorescence, H9c2; H9c2 cells, Nile Red lipid (TAG) fluorescence; cells loaded with 200 µM oleic acid; 230,000 compounds, 0.66% hits; inhibition, % at 12.5 µM;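 active means pattern-corrected inhibition of lipid staining of at least 50% with the nuclear-stain viability signal not falling by more than 50%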;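 further: 0% = DMSO wells and 100% = triacsin C control wells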
Starred values were filed as active, the others as inactive; · = no result shown. In the library only some 1.4% were active in any assay of this set; here they are far more common.

SMILES | MT1-MMP act inh | H9c2 protect | DDE Tn7 FP inh | DAGLB inh | Tn6 DDE FP | TAG inh
COc1ccc(-c2noc(CN(C)S(=O)(=O)c3ccccc3)n2)cc1OC | 1 | 55* | -2 | -5 | 1 | 12
CCN(C(=O)COC(=O)c1cc(-c2ccccc2)nc2ccc(Br)cc12)C1CCS(=O)(=O)C1 (centres undefined) | -6 | -21 | 0 | -9 | -1 | 2
CCCC(=O)N1CCc2cc(OC)c(OC)cc2C1COc1ccccc1OC (centres undefined) | 0 | -3 | -3 | -1 | -4 | ·
CCCC[C@H]1C2CC(OC(=O)Nc3ccc(C(F)(F)F)cc3)C(C2)[C@H]2CCCCN21 (some centres undefined) | · | · | 7 | · | 3 | ·
CCC(c1nnnn1Cc1ccco1)N(Cc1cc2cc(C)cc(C)c2[nH]c1=O)CC1CCCO1 (centres undefined) | -21 | 62* | 3 | -2 | -7 | 11
N/C(=N\OC(=O)c1ccc2c(c1)OCO2)c1ccc(Cl)cc1 | 4 | -17 | 2 | -2 | -1 | ·
O=C(c1cccc(F)c1F)N(Cc1ccccn1)CC1CCCO1 (centres undefined) | · | · | -5 | · | -4 | ·
CC(Oc1ccc2c3c(c(=O)oc2c1)CCCC3)C(=O)NCCN1CCOCC1 (centres undefined) | 1 | -2 | -3 | 2 | 3 | ·
Cc1nn(-c2ccccc2)c(N2CCCC2)c1/C=N/NC(=O)c1cc(-c2cccnc2)nc2ccccc12 | -11 | 59* | 2 | 3 | -7 | -16
O=Nc1c(O)c2ccccc2c2ccccc12 | 0 | -7 | -4 | 6 | 3 | 99*
CN1CCC(N(C)C(=O)CCc2nc3ccccc3c(=O)[nH]2)CC1 | -1 | 78* | -5 | 1 | 5 | ·
COC(=O)[C@]12C=CCN1[C@H](c1ccc(Cl)cc1)c1c(c3ccccc3n1S(=O)(=O)c1ccc(C)cc1)C2 | · | · | -3 | · | -2 | ·
Cc1cc(NC(=O)COC(=O)Cn2[nH]c(=O)c3ccccc3c2=O)c([N+](=O)[O-])cc1C | 3 | 93* | 0 | -2 | 2 | 0
O=C(Nc1ccc([N+](=O)[O-])cc1)c1cc(Cl)sc1Cl | -2 | -6 | 4 | -3 | -3 | ·
O=C(CCc1nc2ccccc2c(=O)[nH]1)OCc1nnc(-c2ccccc2)o1 | 6 | 75* | -2 | -1 | -4 | ·
COC[C@@H]1CCCN1c1cccc2c1S(=O)(=O)N(C1CC1)CC[C@@H](C)O2 | · | · | 4 | · | 5 | ·
O=c1ccc2cc3c4c(c2o1)CCCN4CCC3 | -49 | 34 | 23* | -13 | 7 | 0
CC1CCN(C2=NC(=O)N(c3ccc(Br)cc3)C(=O)C2)CC1 | · | · | -3 | · | 0 | ·
Cc1ccc(-c2nc3ncccc3o2)cc1NC(=O)c1cccs1 | -1 | 2 | 4 | 0 | 4 | 4
CN(C(=O)Cn1nc(C(=O)O)c2ccccc2c1=O)C1(C#N)CCCCC1 | -1 | 57* | -2 | -3 | 2 | 4
CCN(CC)c1ccc2nc3c4ccccc4c(=O)cc-3oc2c1 | · | · | 5 | · | 105* | ·
COc1ccc(-c2nnc(-c3cc(OC)c(OC)c(OC)c3)o2)cc1OC | 11 | 58* | 4 | -1 | 14 | ·
CCOc1ccc2nc(N=NC3=C(O)CC(C)(C)CC3=O)sc2c1 | 11 | 51* | 8 | 6 | -5 | 6
Cc1cccc(-c2cccc3c4c([nH]c23)[C@@H]2C[C@H]3[C@@H](C(=O)N2CC4)[C@H](C)ON3C)c1 | · | · | 1 | · | -8 | ·
CN1c2ccsc2/C(=N/NC(=O)c2c(F)cccc2F)CS1(=O)=O | -10 | 4 | -3 | -2 | -2 | -12
SMILES | MT1-MMP act inh | H9c2 protect | DDE Tn7 FP inh | DAGLB inh | Tn6 DDE FP | TAG inh
O=C(CNCc1ccccc1[N+](=O)[O-])N1CCC2(CC1)OCCO2 | · | · | 9 | · | 7 | ·
COc1cccc(NC(=O)COc2cccc3c2CCNC3=O)c1 | -1 | 56* | 5 | 0 | 9 | 3
CCOC(=O)/C(=C\c1ccccc1)C(=O)c1cc(C(C)=O)c(Nc2ccccc2)s1 | -34 | -6 | 9 | 5 | 1 | ·
CCn1c(/C=C/c2ccc(O)c(O)c2)nc2ccccc2c1=O | -19 | 70* | -7 | 6 | 3 | -6
c1cc2[nH]snc2c2nc(C3CC3)nc12 | -19 | 86* | 3 | 0 | 0 | ·
O=C(NC1CCCCN(Cc2cccc(C(F)(F)F)c2)C1=O)c1ccc(COc2ccccc2)cc1 (centres undefined) | · | · | -4 | · | -3 | ·
NNC(=O)CSc1cccc2cccnc12 | 4 | 4 | -9 | 0 | 7 | ·
CCn1c(SCC(=O)Nc2ccccc2N2CCCCC2)nc2c1c(=O)n(C)c(=O)n2C | 4 | 62* | 5 | -4 | -2 | ·
COCc1ccc(O)c2ncccc12 | 5 | -3 | -2 | 1 | 3 | 100*
COC(=O)N1C(=O)[C@](c2ccccc2)(C2CCCC2)N1C(=O)OC | -7 | 80* | 2 | 3 | -8 | -7
COc1cc(OC)cc(C(=O)NNC(=O)c2ccccn2)c1 | 2 | 51* | 0 | 1 | 0 | ·
COc1cc(O)c(C=NN2C(=O)CSC2=S)c(OC)c1 | 3 | 62* | -2 | 6 | 7 | -10
c1ccc(CSC2=NNC(c3ccccn3)S2)cc1 (centres undefined) | -1 | 46 | 4 | 3 | -7 | 67*
COc1ccc(CNCC#Cc2ccc(C)cc2)c(OC)c1 | · | · | 0 | · | -1 | ·
COC(=O)c1cccc(Nc2nc(-c3cccnc3)nc3ccccc23)c1 | -7 | 51* | 2 | 0 | 10 | 32
CCOC(=O)C(Cc1ccc(NC(=O)/C(=C/c2ccc(OC(C)=O)cc2)NC(C)=O)cc1)N1C(=O)c2ccccc2C1=O (centres undefined) | -2 | 59* | 2 | 2 | -1 | 17
CC(C)c1ccc(NC(=O)Nc2nc(C(N)c3ccccc3)cs2)cc1 (centres undefined) | -2 | -11 | 0 | · | -10 | 36
Cc1ccc(S(=O)(=O)NCC(=O)N(c2ccccc2)C(C(=O)NCc2ccccc2)c2ccco2)cc1 (centres undefined) | 0 | 58* | -2 | 3 | 5 | ·
COc1cccc(OC(C)CCN2CCC(C(O)(c3ccccc3)c3ccccc3)CC2)c1 (centres undefined) | · | · | 2 | · | 3 | ·
CCOC(=O)[C@@]12CN(C(=O)OC(C)(C)C)CC=C1N(Cc1ccc(OC)cc1)C(=O)[C@H]2CC(=O)N1CCN(C(=O)c2ccco2)CC1 | · | · | 4 | · | -2 | ·
CCCC(=O)OC12CCCN(C1)/C(=C/c1ccc(OC)cc1)C2 (centres undefined) | · | · | -8 | · | -1 | ·
C#CCNC(=O)C[C@H]1C(=O)N(Cc2ccc(OC)cc2)C2=CCCCC[C@@]21C(=O)OC | · | · | -5 | · | -4 | ·
O=C(O)c1ccccc1Nc1ccccc1 | 3 | -4 | -2 | 3 | -5 | 8
Cn1c(=O)c2c(nc(SCCN3CCOCC3)n2Cc2ccc(Cl)cc2)n(C)c1=O | -2 | 64* | 2 | 4 | -1 | 12
Oc1ccc2oc3c(c2c1/C=N/n1cnnc1)CCCC3 | -18 | 60* | -4 | 0 | -4 | ·

Screening data from PubChem.
